Source: PubChem BioAssay (The Scripps Research Institute Molecular Screening Center)
M4 ag = CHRM4 agonism in calcium assay | P08173 | CHO-K1 hM4/Gqi5, Fluo-8 calcium fluorescence; vehicle 0%, full acetylcholine response 100% | activation, % at 3 µM | hit rate 0.14% among 360,000 | AID 624127;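 active = activation above the run mean over all test wells plus 3 SD, cut at about 32% in these data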;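 also: peak over basal fluorescence ratio per well then scaled between controls; 0% = DMSO wells and 100% = acetylcholine at EC100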
CHRM5 PAM = potentiates acetylcholine response at human M5 receptor; P08912; AID 624038; CHO-K1 hM5, Fluo-8 calcium, ACh EC20 PAM; 0% = ACh EC20, 100% = ACh EC100; hit rate 0.3% among 360,000; activation, % at 3 µM;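 active = activation above the run cutoff, the mean activation of all test compounds plus 3 SD, cut at about 18% in these data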
Target sequence (P08912 whole entry, looked up): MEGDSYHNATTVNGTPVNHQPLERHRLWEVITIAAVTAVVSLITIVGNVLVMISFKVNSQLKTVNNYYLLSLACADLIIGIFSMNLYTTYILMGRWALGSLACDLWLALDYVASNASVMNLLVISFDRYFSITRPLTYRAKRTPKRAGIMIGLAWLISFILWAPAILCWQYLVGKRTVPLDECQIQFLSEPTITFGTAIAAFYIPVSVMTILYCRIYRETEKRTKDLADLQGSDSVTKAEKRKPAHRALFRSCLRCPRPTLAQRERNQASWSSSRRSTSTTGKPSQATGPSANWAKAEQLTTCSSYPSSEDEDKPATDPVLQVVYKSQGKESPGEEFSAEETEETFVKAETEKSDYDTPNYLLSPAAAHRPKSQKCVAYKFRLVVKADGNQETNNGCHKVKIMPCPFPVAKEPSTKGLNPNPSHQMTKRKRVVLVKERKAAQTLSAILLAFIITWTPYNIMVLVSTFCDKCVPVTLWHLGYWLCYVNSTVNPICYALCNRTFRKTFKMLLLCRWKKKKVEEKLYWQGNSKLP
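Probe or stimulus: acetylcholine, EC20 level; Assay system: human M5 receptor in CHO-K1 cells; Schedule: compound preincubation 140 s before EC20 acetylcholine addition; Technique: intracellular calcium via Fluo-8 fluorescence; Dosing: single-point, 3 µM nominal; Read-out basis: percent activation from peak-over-basal fluorescence ratio, scaled EC20-to-EC100 acetylcholine; Repeats: one well per compound, no replicates.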
M4 antag = blocks acetylcholine activation of human M4 receptor. inhibition, % at 3 µM. AID 624125. CHO-hM4 cells, ACh EC80, Fluo-8 calcium fluorescence. P08173. hit rate 0.73% among 360,000;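 active = inhibition above its plate's cutoff, the mean inhibition of sample wells plus 3 SD, cut at about 27% in these data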;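 also: 0% = acetylcholine EC80 with DMSO and 100% = DMSO without agonist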
CHRM4 PAM = potentiates acetylcholine response at human M4 receptor; P08173; CHO-K1 hM4/Gqi5, Fluo-8 calcium fluorescence, ACh EC20; 0% = ACh EC20, 100% = maximal ACh; activation, % at 3 µM; hit rate 0.4% among 360,000;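 active = activation above its plate's cutoff, the mean activation of sample wells plus 3 SD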
M5 ag = agonists of human muscarinic M5 receptor (CHRM5); P08912; CHO-K1 hM5 cells, Fluo-8 calcium fluorescence; 0% DMSO wells, 100% maximal acetylcholine response; activation, % at 3 µM; hit rate 0.19% among 360,000; AID 624037;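 active = activation above the run's mean over test compounds plus 3 SD, cut at about 23% in these data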;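 also: signal is peak over basal fluorescence ratio across the kinetic read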
M5 antag = CHRM5 antagonism in calcium assay; inhibition, % at 3 µM; CHO-hM5 cells, Fluo-8 calcium fluorescence, ACh EC80; hit rate 0.59% among 360,000; AID 624040; P08912;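 active = inhibition above a per-plate cutoff, the mean of that plate's test compounds plus 3 SD, cut at about 27% in these data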;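 also: 0% = acetylcholine EC80 with DMSO and 100% = DMSO without agonist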
The depositor's hits bear a star. Only some compounds are listed: those with a hit (about 1.8% of all), similar ones and a draw of the others.

SMILES	M4 ag	CHRM5 PAM	M4 antag	CHRM4 PAM	M5 ag	M5 antag
CNC(=O)c1cc(C(=O)c2ccc(C(F)(F)F)cc2F)c[nH]1	2	-4	5	5	0	9
C=C(C)Cn1c2ccc(NC(=O)CCOCC)cc2c(=O)n1C	1	3	-8	9	1	-2
Oc1c(Cl)cc(Cl)cc1CNc1ccccn1	1	-14	4	-5	-13	13
COc1ccc(-c2cn3cccnc3n2)cc1NS(=O)(=O)c1ccccc1	2	-1	-8	7	-1	-4
Cc1ccccc1CS(=O)(=O)c1ncc(Cl)c(C(=O)Nc2ccc(F)cc2)n1	3	1	29*	-4	-4	14
COc1ccccc1OCC(=O)Nc1ccc(CSc2ccccc2)cc1C	0	49*	1	7	12	0
CCOC(=O)N1CCN(c2ncc(C(F)(F)F)cc2Cl)CC1	1	-4	-6	23*	-5	-8
COc1ccc(CSCCc2n[nH]c(=S)n2-c2ccccc2)cc1	4	-1	48*	-26	0	4
CCOc1ccc(S(=O)(=O)NCCc2cn3ccccc3n2)cc1	2	3	-2	16*	-5	12
Cc1ccc(CN2CCNC2=O)cc1	1	8	-9	34*	-4	0
Cc1c(CCOC(=O)c2cc([N+](=O)[O-])cc([N+](=O)[O-])c2)sc[n+]1CC(=O)c1ccc(Br)cc1	0	0	29*	-17	-11	2
Cc1ccc(NC(=O)COC(=O)CCc2c[nH]c3ccccc23)c(C)c1	2	-5	5	-1	0	6
CN(C)CCC=C1c2ccccc2C=Cc2ccccc21	5	-18	99*	-19	0	99*
CN1CCN(CCC=C2c3ccccc3Sc3ccc(S(=O)(=O)N(C)C)cc32)CC1	8	-9	10	-13	2	7
CCN1C(=O)[C@H]2[C@@H](c3ccc(-c4ccccc4)cc3)N[C@@](Cc3ccccc3)(C(=O)OC)[C@H]2C1=O	0	1	-14	17	-2	5
Cc1cc(N/N=C/c2ccccc2O)nc(-c2ccccc2O)n1	5	-6	-6	-2	-2	7
O=C1CC(=C(c2ccccc2)c2ccccc2)C(=O)N1CCCCN1CCN(c2cccc(Cl)c2)CC1	-2	-18	40*	-20	-8	11
CCc1nc2ccc(C(=O)NCCCn3ccnc3)cn2c1N(C)Cc1ccc(OC)cc1	2	-3	-6	-3	-2	7
O=C1c2ccccc2S(=O)(=O)c2cc(C(=O)N(c3ccccn3)c3ccccn3)ccc21	77*	-19	-10	2	67*	-2
COC(=O)c1cn(-c2ccccc2)nc1-c1ccc(OC)c(OC)c1	5	19*	-24	5	6	12
CC1(C)CC(NC(=O)C2CCN(S(=O)(=O)c3ccc(F)cc3)CC2)CC(C)(C)N1	0	11	2	11	1	-8
c1ccc2c(c1)nnn2CNc1nccs1	1	3	-8	22*	-1	-6
CC1(Cc2ccc(S(C)(=O)=O)cc2)C(=O)Nc2ccc(Cl)cc21 (stereo not drawn)	1	-3	0	-3	1	3
CC(C)NC(=O)C1C(c2ccc(C(F)(F)F)cc2)=Nc2ccccc2N1C(=O)c1cccc(C(F)(F)F)c1 (stereo not drawn)	1	2	-10	-6	-3	-21
Cc1ccc(OCCC(=O)OCC(=O)c2c(N)n(CC(C)C)c(=O)n(C)c2=O)cc1	16	-28	0	-10	3	16
O=C(Nc1ccccc1N1CCCC1)c1ccc([N+](=O)[O-])cc1Cl	1	9	-16	25*	-4	-15
CCOC(=O)C1(CCCc2ccccc2)CCN(C(=O)CSC)CC1	4	-1	4	-5	2	2
CC(C)OC(=O)N(C)C[C@H]1OCc2cnnn2CCCC(=O)N([C@H](C)CO)C[C@H]1C	1	6	-3	-1	1	-14
CCCCN(C)c1c(C)nc2ccc(C(=O)NCCOc3ccc(OC)cc3)cn12	12	-24	10	-9	0	29*
